TCR-CD3 inh = blocks the human TCR-CD3 interaction | inhibition, % at 9.4 µM | 0.37% of 360,000 active | TAMRA-labeled TCR probe fluorescence, biochemical;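 further: recombinant mutant TCR 2C K166C tagged with TAMRA read by polarization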
HTRA1 inhibitor = blocks human HTRA1 serine peptidase; inhibition, % at 5.96 µM; recombinant HTRA1, FP-rhodamine activity-based probe, fluorescence polarization; 0.5% of 340,000 active; in the data active means inhibition above about 36%
Target sequence (Q92743 whole entry, looked up): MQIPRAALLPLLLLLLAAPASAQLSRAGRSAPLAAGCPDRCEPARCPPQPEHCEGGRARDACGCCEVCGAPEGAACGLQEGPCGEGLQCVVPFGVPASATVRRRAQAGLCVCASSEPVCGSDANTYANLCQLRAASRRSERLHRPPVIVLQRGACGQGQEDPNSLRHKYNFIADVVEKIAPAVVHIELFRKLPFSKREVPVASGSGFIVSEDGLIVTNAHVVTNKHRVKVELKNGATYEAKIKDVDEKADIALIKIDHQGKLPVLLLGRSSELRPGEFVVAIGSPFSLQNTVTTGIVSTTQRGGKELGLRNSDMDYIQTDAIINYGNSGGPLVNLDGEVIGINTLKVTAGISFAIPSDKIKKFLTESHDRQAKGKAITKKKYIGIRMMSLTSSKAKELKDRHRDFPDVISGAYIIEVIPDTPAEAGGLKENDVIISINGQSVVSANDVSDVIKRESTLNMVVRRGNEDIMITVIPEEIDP
DAGLB inh = diacylglycerol lipase beta (human) inhibition; HEK293T DAGLB membrane lysate, EnzChek fluorogenic substrate; inhibition, % at 5.17 µM; 0.059% of 340,000 active; AID 504411; in the data active means inhibition above about 34%
mABHD4 FP = inhibits mouse alpha/beta hydrolase domain 4. purified mABHD4, FP-Rh probe fluorescence polarization. inhibition, % at 8.92 µM. 0.54% of 370,000 active. AID 720543;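 active means inhibition exceeding the mean over every tested compound plus 3 SD, cut at about 30% in these data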
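Test system: mouse ABHD4 enzyme, wild type. Reagent: FP-Rh fluorescent activity-based probe, added after compound pre-incubation. Timing: pre-incubation 45 min, probe exposure 60 min, at 25 °C. Technique: FP readout, ex 525 nm / em 598 nm. Benchmarks: high control S159A mutant with DMSO, low control median of compound wells.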
SIAE primary = blocks human sialic acid acetylesterase | Q9HAT2 | SIAE FP-Rh probe binding, fluorescence polarization | inhibition, % at 9.66 µM | 0.69% of 370,000 active;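 active means inhibition above a cutoff: mean of compounds within the control limits plus 3 SD of those, cut at about 17% in these data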
HTRA1 inh conf = confirmation of human HTRA1 inhibitors; shares compounds with HTRA1 inhibitor; recombinant HTRA1, FP-rhodamine activity-based probe, fluorescence polarization; inhibition, % at 5.96 µM; 66% of 1,600 active;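 active means mean inhibition over three repeats above a set limit taken from the earlier primary screen, cut at about 37% in these data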;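 further: inhibitors block probe binding so polarization drops and inhibition rises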
BSA TAMRA ctr = BSA probe counter-screen for TCR-CD3 inhibitors. shares compounds with TCR-CD3 inh. 10% of 1,200 active. TAMRA-labeled BSA probe fluorescence counterscreen. inhibition, % at 9.4 µM; in the data active means inhibition above about 23%
TCR-CD3 inh conf = TCR-CD3 interaction inhibition, confirmation. TAMRA-labeled TCR probe fluorescence binding assay. 48% of 1,200 active. AID 652036. shares compounds with TCR-CD3 inh. inhibition, % at 9.4 µM
ABHD4 confirm = confirmation of mouse ABHD4 inhibitors; shares compounds with mABHD4 FP; AID 720658; 55% of 1,800 active; purified mABHD4, FP-Rh probe fluorescence polarization; inhibition, % at 8.92 µM;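 active means mean inhibition across replicates above the hit cutoff set in the primary screen, cut at about 30% in these data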
SIAE inh conf = human SIAE inhibition, confirmation | SIAE FP-Rh activity-based probe, fluorescence polarization | inhibition, % at 9.66 µM | 13% of 2,300 active | shares compounds with SIAE primary;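 active means mean inhibition of the replicates above the hit cutoff set in the primary screen, cut at about 17% in these data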;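 further: inhibitors lower polarization as more probe stays unbound to SIAE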
Hits are given with their value; – = inactive; · = no result given; + = active, no number; ! = not confirmed by another sample. Rows were chosen to be rich in hits. Some 1.5% of all compounds tested hit in one or more screens of this group. Unless noted, no stated cut-off is given here; in the data, active means inhibition above about 19%; inactive means the rest.

SMILES	TCR-CD3 inh	HTRA1 inhibitor	DAGLB inh	mABHD4 FP	SIAE primary	HTRA1 inh conf	ABHD4 confirm	SIAE inh conf	others
Oc1ccc(-c2csc(Nc3ccccn3)n2)cc1O	–	64	–	31	–	80	40	·
C/C(=N/NC(=O)c1cc(O)c(O)c(O)c1)c1ccc([N+](=O)[O-])cc1	55	76	–	32	–	57	–	·	BSA TAMRA ctr=–;TCR-CD3 inh conf=36
N#C/C(=C/c1ccc(O)c(O)c1)c1nc2ccccc2[nH]1	36	65	–	58	29	94	65	51	BSA TAMRA ctr=–;TCR-CD3 inh conf=48
COc1ccc(N/N=C(/N=Nc2nc(C)cc(=O)[nH]2)c2ccccc2)cc1	–	71	–	40	–	76	42	·
Cc1ccc([N+](=O)[O-])cc1-c1[nH]c(-c2ccc(O)c(O)c2)nc1-c1ccccc1	–	68.6	–	–	34.3	85.3	·	–
CCn1c(=O)c(C(=O)Nc2ncccc2C)c(O)c2ccccc21	–	–	–	–	–	·	·	·
COC(=O)N1Cc2ccnnc2CC1c1ccccc1-c1ccc(F)cc1 (configuration not stated)	–	·	·	–	–	·	·	·
COc1ccc(N2C(=O)c3n[nH]c(C(C)C)c3C2c2ccc(F)cc2)cc1 (configuration not stated)	–	·	·	–	–	·	·	·
CCN1C(=O)N(C(C)=O)[C@H]2C[C@H](C(=O)N3CCCC3)[C@H](C)[C@H](c3ccccc3)C[C@H]21	–	·	·	–	–	·	·	·
CCOC(=O)C1(C)C=C(Nc2ccc(O)cc2)C(=O)N1c1ccc(O)cc1 (configuration not stated)	40	55	–	76	–	–	–	·	BSA TAMRA ctr=–;TCR-CD3 inh conf=–
Cc1cccc(C)c1OCc1nnc(SCC(=O)O)n1-c1c(C)cccc1C	–	·	·	–	–	·	·	·
CCCCc1c(-c2ccccc2OC)ncn1Cc1ccc(C(C)(C)C)cc1	–	·	·	–	–	·	·	·
CC(=O)OCC(=O)C1CCC2C3CC=C4CC(O)CCC4(C)C3CCC12C (configuration not stated)	–	–	–	–	–	·	·	·
C=CCO[C@H]1CN(C(=O)OC)[C@@H](c2ccccc2Br)C[C@H]1OCC=C	–	·	·	–	–	·	·	·
O=C(Nc1ccccc1)c1cc(Cl)nc2ccccc12	–	–	–	–	–	·	·	·
CCN(CC)c1ccc(/C=N/NC(=O)OC)c(O)c1	–	–	–	–	–	·	·	·
CCc1ccc2[nH]c3nc(N/N=C/c4ccc(O)cc4O)nnc3c2c1	–	60.5	–	–	30.2	63.0	·	29.5
O=C(Nc1cc(Cl)ccc1F)C1CCCN(c2nnc(-n3cccc3)s2)C1 (configuration not stated)	·	·	·	–	–	·	·	·
O=C(O)C1Nc2c(C(=O)N3CCOCC3)cccc2C2C=CCC12 (configuration not stated)	·	–	–	·	·	·	·	·
O=C1CCCC(O)=C1N=Nc1c(Cl)cc(C(F)(F)F)cc1Cl	26.5	72.4	–	62.1	88.8	–	–	–	BSA TAMRA ctr=–;TCR-CD3 inh conf=–
COc1ccc(-c2cnnn2-c2ccc(NC(=O)c3ccc(S(=O)(=O)N4CCCCC4)cc3)cc2)cc1	24.0	–	–	–	–	·	·	·	BSA TAMRA ctr=28.7;TCR-CD3 inh conf=39.0
COc1ccc(-c2cc(=O)c3c(O)cc(O)cc3o2)cc1	–	–	–	–	–	·	·	·
O=C(Cc1ccc(NC(=O)C2CCN(C(=O)C3CCCC3)CC2)cc1)Nc1cccc(C(=O)N2CCCC2)c1	–	·	·	–	–	·	·	·
NC(=NCCCCCCN=C(N)/N=C(\N)Nc1ccc(Cl)cc1)/N=C(\N)Nc1ccc(Cl)cc1	–	42!	–	46!	–	45	40	·
Cc1oc2c(O)c(O)ccc2c(=O)c1-c1cnn(-c2ccccc2)c1	–	60.8	–	–	–	92.3	·	·
SMILES	TCR-CD3 inh	HTRA1 inhibitor	DAGLB inh	mABHD4 FP	SIAE primary	HTRA1 inh conf	ABHD4 confirm	SIAE inh conf	others
O=C(N/N=C/c1c(O)ccc2ccccc12)c1cccc(C(F)(F)F)c1	–	57	–	–	25	58	·	–
CCCCCCN1CCS(=O)(=O)N(Cc2ccc(OC)cc2)C(C(=O)OC)C1 (configuration not stated)	·	·	·	–	–	·	·	·
Oc1cccc(/C=N/Nc2cccc3cccnc23)c1	–	–	–	–	–	·	·	·
O=c1c2ccccc2nc(COc2ccccc2)n1/N=C/c1ccc(O)c(O)c1	–	72	–	36	–	82	–	·
COc1cc2c(cc1OC)-c1cc3ccc(OC)c(OC)c3c[n+]1CC2	–	–	–	–	–	·	·	·
CC1=CN2C(=N)/C(=C/c3ccco3)C(=O)N=C2S1	–	–	–	–	–	·	·	·
CN1CC[C@@H]2CN(S(=O)(=O)c3ccccc3)[C@H](c3ccccc3Br)C[C@@H]21	–	·	·	–	–	·	·	·
CC(c1ccccc1)n1cc(C(=O)N2CCCC2)nn1 (configuration not stated)	·	·	·	–	–	·	·	·
COC(=O)c1cc2c(c3c4cc(F)ccc4n(S(=O)(=O)c4ccc(C)cc4)c13)C(=O)N(Cc1ccccc1OC)C2	–	·	·	–	–	·	·	·
COc1ccc(O)c(/C=N/n2c(-c3ccco3)csc2=Nc2cccnc2)c1	–	–	–	–	–	·	·	·
C=CCN1C(=O)c2n[nH]c(C(C)C)c2C1c1ccccc1 (configuration not stated)	–	·	·	–	–	·	·	·
Oc1ccc(/C=N/Nc2ccnc3cc(Cl)ccc23)cc1O	–	42	–	35	–	72	63	·
CCOC(=O)C1=C(C)N=C2c3ccccc3C(=O)C2C1c1ccc(Cl)cc1 (configuration not stated)	–	38.0	–	34.6	18.6	–	66.1	–
N#C/C(=N/Nc1ccc([N+](=O)[O-])cc1)C(=N)N1CCCCC1	–	–	–	–	–	·	·	·
CN(C)c1ccc(C=c2c3cc([N+](=O)[O-])ccc3n3c2cc(-c2ccccc2)[n+]3C)cc1	57	92	–	78	–	41	–	·
O=C(NS(=O)(=O)c1cccc(F)c1)[C@H]1O[C@@H](n2ccc(=O)[nH]c2=O)[C@H](O)[C@@H]1O	–	·	·	–	–	·	·	·
Cc1ccc(C(=O)Nc2cnc3ccccn3c2=O)cc1	25	–	–	–	–	·	·	·	BSA TAMRA ctr=–;TCR-CD3 inh conf=–
CCCC(=O)NC(c1ccccc1)c1ccc2cccnc2c1O (configuration not stated)	–	47	–	–	–	45	·	·
O=C(NNc1ccc(C(F)(F)F)cc1[N+](=O)[O-])c1ccc(NS(=O)(=O)c2ccc(F)cc2)cc1	–	38	–	–	–	–	·	·

Bioassay records (PubChem BioAssay)
